# Reference: ChEMBL document CHEMBL1687848, “In vitro effect of qnrA1, qnrB1, and qnrS1 genes on fluoroquinolone activity against isogenic Escherichia coli isolates with mutations in gyrA and parC” (2011)
# What was measured:
# Format in all cases: functional
# [1] = test system: Escherichia coli; test: Antibacterial activity against qnrS gene expressing Escherichia coli ATCC 25922 harboring GyrA S83L mutant and pBK-QnrS1 by broth microdilution method
# [2] = test system: Escherichia coli; test: Antibacterial activity against qnrB gene expressing Escherichia coli ATCC 25922 harboring ParC S80R mutant and pBK-QnrB1 by broth microdilution method
# [3] = test system: Escherichia coli; test: Antibacterial activity against Escherichia coli ATCC 25922 by broth microdilution method
# [4] = test system: Escherichia coli; test: Antibacterial activity against qnrA gene expressing Escherichia coli ATCC 25922 harboring ParC S80R mutant and pBK-QnrA1 by broth microdilution method
# [5] = test system: Escherichia coli; test: Antibacterial activity against qnrB gene expressing Escherichia coli ATCC 25922 harboring GyrA S83L mutant and pBK-QnrB1 by broth microdilution method
# [6] = test system: Escherichia coli; test: Antibacterial activity against Escherichia coli ATCC 25922 expressing qnrB gene and pBK-QnrB1 assessed as earliest time required to resistant colonies visible one step below mutant prevention concentration
# [7] = test system: Escherichia coli; test: Antibacterial activity against Escherichia coli ATCC 25922 harboring GyrA S83L mutant assessed as earliest time required to resistant colonies visible one step below mutant prevention concentration
# [8] = test system: Escherichia coli; test: Antibacterial activity against qnrS gene expressing Escherichia coli ATCC 25922 harboring GyrA S83L mutant and pBK-QnrS1 assessed as resistant colonies recovered one step below mutant prevention concentration
# How it was run: (§1)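 Resistant colonies recovered from Mueller-Hinton plates one concentration step below the MPC for each fluoroquinolone were retested for MIC. Mutants taken from plated concentrations closest to the MPC had the QRDRs of gyrA and parC analysed.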
# [9] = test system: Escherichia coli; test: Antibacterial activity against Escherichia coli ATCC 25922 expressing qnrB gene and pBK-QnrB1 assessed as mutant prevention concentration
# [10] = test system: Escherichia coli; test: Antibacterial activity against qnrS gene expressing Escherichia coli ATCC 25922 harboring ParC S80R mutant, ParC S80R mutant and pBK-QnrS1 by broth microdilution method
# [11] = test system: Escherichia coli; test: Antibacterial activity against qnrB gene expressing Escherichia coli ATCC 25922 harboring GyrA S83L mutant and pBK-QnrB1 assessed as resistant colonies recovered one step below mutant prevention concentration; how it was run: as §1
# [12] = test system: Escherichia coli; test: Antibacterial activity against qnrA gene expressing Escherichia coli ATCC 25922 harboring GyrA S83L mutant and pBK-QnrA1 by broth microdilution method
# [13] = test system: Escherichia coli; test: Antibacterial activity against qnrA gene expressing Escherichia coli ATCC 25922 harboring GyrA S83L mutant and pBK-QnrA1 assessed as earliest time required to resistant colonies visible one step below mutant prevention concentration
# [14] = test system: Escherichia coli; test: Antibacterial activity against Escherichia coli ATCC 25922 harboring GyrA S83L mutant assessed as resistant colonies recovered one step below mutant prevention concentration; how it was run: as §1
# [15] = test system: Escherichia coli; test: Antibacterial activity against Escherichia coli ATCC 25922 expressing qnrB gene and pBK-QnrB1 assessed as resistant colonies recovered one step below mutant prevention concentration; how it was run: as §1
# [16] = test system: Escherichia coli; test: Antibacterial activity against Escherichia coli ATCC 25922 assessed as earliest time required to resistant colonies visible one step below mutant prevention concentration
# [17] = test system: Escherichia coli; test: Antibacterial activity against qnrA gene expressing Escherichia coli ATCC 25922 harboring ParC S80R mutant, ParC S80R mutant and pBK-QnrA1 by broth microdilution method
# [18] = test system: Escherichia coli; test: Antibacterial activity against qnrB gene expressing Escherichia coli ATCC 25922 harboring GyrA S83L mutant and pBK-QnrB1 assessed as earliest time required to resistant colonies visible one step below mutant prevention concentration
# [19] = test system: Escherichia coli; test: Antibacterial activity against qnrS gene expressing Escherichia coli ATCC 25922 harboring ParC S80R mutant and pBK-QnrS1 by broth microdilution method
# [20] = test system: Escherichia coli; test: Antibacterial activity against Escherichia coli ATCC 25922 harboring GyrA S83L mutant and ParC S80R mutant by broth microdilution method
# [21] = test system: Escherichia coli; test: Antibacterial activity against Escherichia coli ATCC 25922 harboring GyrA S83L mutant by broth microdilution method
# [22] = test system: Escherichia coli; test: Antibacterial activity against Escherichia coli ATCC 25922 expressing qnrA gene and pBK-QnrA1 assessed as mutant prevention concentration
# [23] = test system: Escherichia coli; test: Antibacterial activity against Escherichia coli ATCC 25922 expressing qnrS gene and pBK-QnrS1 by broth microdilution method
# [24] = test system: Escherichia coli; test: Antibacterial activity against Escherichia coli ATCC 25922 expressing qnrS gene and pBK-QnrS1 assessed as earliest time required to resistant colonies visible one step below mutant prevention concentration
# [25] = test system: Escherichia coli; test: Antibacterial activity against Escherichia coli ATCC 25922 harboring ParC S80R mutant by broth microdilution method
# [26] = test system: Escherichia coli; test: Antibacterial activity against qnrA gene expressing Escherichia coli ATCC 25922 harboring GyrA S83L mutant and pBK-QnrA1 assessed as mutant prevention concentration
# [27] = test system: Escherichia coli; test: Antibacterial activity against Escherichia coli ATCC 25922 harboring GyrA S83L mutant assessed as mutant prevention concentration
# [28] = test system: Escherichia coli; test: Antibacterial activity against Escherichia coli ATCC 25922 expressing qnrS gene and pBK-QnrS1 assessed as resistant colonies recovered one step below mutant prevention concentration; how it was run: as §1
# [29] = test system: Escherichia coli; test: Antibacterial activity against Escherichia coli ATCC 25922 assessed as mutant prevention concentration
# [30] = test system: Escherichia coli; test: Antibacterial activity against Escherichia coli ATCC 25922 expressing qnrB gene and pBK-QnrB1 by broth microdilution method
# [31] = test system: Escherichia coli; test: Antibacterial activity against Escherichia coli ATCC 25922 expressing qnrA gene and pBK-QnrA1 assessed as resistant colonies recovered one step below mutant prevention concentration; how it was run: as §1
# [32] = test system: Escherichia coli; test: Antibacterial activity against Escherichia coli ATCC 25922 expressing qnrS gene and pBK-QnrS1 assessed as mutant prevention concentration
# [33] = test system: Escherichia coli; test: Antibacterial activity against Escherichia coli ATCC 25922 expressing qnrA gene and pBK-QnrA1 assessed as earliest time required to resistant colonies visible one step below mutant prevention concentration
# [34] = test system: Escherichia coli; test: Antibacterial activity against qnrB gene expressing Escherichia coli ATCC 25922 harboring ParC S80R mutant, ParC S80R mutant and pBK-QnrB1 by broth microdilution method
# [35] = test system: Escherichia coli; test: Antibacterial activity against qnrB gene expressing Escherichia coli ATCC 25922 harboring GyrA S83L mutant and pBK-QnrB1 assessed as mutant prevention concentration
# [36] = test system: Escherichia coli; test: Antibacterial activity against Escherichia coli ATCC 25922 expressing qnrA gene and pBK-QnrA1 by broth microdilution method
# [37] = test system: Escherichia coli; test: Antibacterial activity against qnrS gene expressing Escherichia coli ATCC 25922 harboring GyrA S83L mutant and pBK-QnrS1 assessed as earliest time required to resistant colonies visible one step below mutant prevention concentration
# [38] = test system: Escherichia coli; test: Antibacterial activity against qnrS gene expressing Escherichia coli ATCC 25922 harboring GyrA S83L mutant and pBK-QnrS1 assessed as mutant prevention concentration
smiles,measurement,setting,value
COc1c(N2C[C@@H]3CCCN[C@@H]3C2)c(F)cc2c(=O)c(C(=O)O)cn(C3CC3)c12 [MOXIFLOXACIN],MBC,[1],2 µg/mL
same,MIC,[1],1 µg/mL
same,MBC,[2],0.5 µg/mL
same,MIC,[2],0.5 µg/mL
same,MBC,[3],0.015 µg/mL
same,MIC,[3],0.008 µg/mL
same,MBC,[4],0.5 µg/mL
same,MIC,[4],0.5 µg/mL
same,MBC,[5],0.5 µg/mL
same,MIC,[5],0.5 µg/mL
same,Time,[6],24 h
same,Time,[7],24 h
same,MIC,[8],1 µg/mL
same,Activity,[9],4 µg/mL
same,MBC,[10],4 µg/mL
same,MIC,[11],1 µg/mL
same,MBC,[12],0.5 µg/mL
same,MIC,[12],0.5 µg/mL
same,Time,[13],24 h
same,MIC,[14],1 µg/mL
same,MIC,[15],0.5 µg/mL
same,Time,[16],48 h
same,MBC,[17],4 µg/mL
same,Time,[18],24 h
same,MBC,[19],0.5 µg/mL
same,MIC,[19],0.25 µg/mL
same,MBC,[20],0.25 µg/mL
same,MIC,[20],0.25 µg/mL
same,MBC,[21],0.125 µg/mL
same,Activity,[22],8 µg/mL
same,MBC,[23],0.25 µg/mL
same,MIC,[23],0.25 µg/mL
same,Time,[24],24 h
same,MBC,[25],0.008 µg/mL
same,MIC,[25],0.008 µg/mL
same,Activity,[26],16 µg/mL
same,Activity,[27],4 µg/mL
same,MIC,[28],0.5 µg/mL
same,Activity,[29],2 µg/mL
same,MBC,[30],1 µg/mL
same,MIC,[30],0.25 µg/mL
same,MIC,[31],0.5 µg/mL
same,Activity,[32],4 µg/mL
same,Time,[33],24 h
same,MBC,[34],2 µg/mL
same,MIC,[34],1 µg/mL
same,Activity,[35],32 µg/mL
same,MBC,[36],0.5 µg/mL
same,MIC,[36],0.25 µg/mL
same,Time,[37],24 h
same,Activity,[38],32 µg/mL
